SENP7 block = inhibitors of human SENP7 protease | recombinant SENP7, Z-RLRGG-aminoluciferin luminescence, 40 min | hit rate 1.5% among 330,000 | Q9BQF6 | inhibition, % at 5 µM;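 active = inhibition above about 50% at the single test dose, limit read from the data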
SENP6 block = blocks the human protease SENP6; Recombinant SENP6 catalytic domain, aminoluciferin luminescence; Q9GZR1; hit rate 1.8% among 330,000; inhibition, % at 10 µM;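 active = inhibition above about 50% at the single tested dose, limit read from the data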
HSP90 refold inh = blocks HSP90-mediated luciferase refolding in reticulocyte lysate | Rabbit reticulocyte lysate, luciferase refolding luminescence, 3 h | inhibition, % at 5.6 µM | hit rate 0.91% among 290,000;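 active = inhibition above the screen-wide mean plus 3 SD, computed separately per campaign, cut at about 16% in these data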;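 also: inhibitors lower the luminescence because luciferase stays unfolded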
SENP8 block-1 = SENP8 (human) protease inhibition; recombinant SENP8, Nedd8 substrate fluorescence; hit rate 0.64% among 360,000; Q96LD8; inhibition, % at 20 µM; in the data active = inhibition mostly above about 40%, no sharp cut-off; inactive = mostly below about 27%
Target sequence (Q96LD8 whole entry, looked up): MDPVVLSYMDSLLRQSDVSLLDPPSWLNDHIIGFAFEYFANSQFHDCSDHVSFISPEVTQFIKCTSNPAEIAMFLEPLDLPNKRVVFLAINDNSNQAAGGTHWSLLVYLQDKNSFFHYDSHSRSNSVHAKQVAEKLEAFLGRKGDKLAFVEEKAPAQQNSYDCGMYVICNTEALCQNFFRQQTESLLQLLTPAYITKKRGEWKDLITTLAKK
SENP1 inh = blocks the human SENP1 SUMO protease catalytic domain; Q9P0U3; recombinant SENP1 catalytic domain, CyPet-SUMO1-YPet FRET cleavage; inhibition, % at 10 µM; hit rate 0.21% among 360,000; AID 624204;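 active = inhibition at least 30% at 10 µM, raw YFP signal under a set limit, fluorescence ratio 0.5 to 1.5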
Target sequence (Q9P0U3 419-644 limits assumed): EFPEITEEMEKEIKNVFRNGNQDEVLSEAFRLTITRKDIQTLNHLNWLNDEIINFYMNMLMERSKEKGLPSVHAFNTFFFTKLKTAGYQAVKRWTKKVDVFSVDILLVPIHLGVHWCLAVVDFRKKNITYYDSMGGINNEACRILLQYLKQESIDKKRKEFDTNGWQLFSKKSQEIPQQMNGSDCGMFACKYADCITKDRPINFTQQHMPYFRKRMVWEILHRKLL
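Controls: no-enzyme wells low, DMSO-plus-enzyme wells high control. Test system: human recombinant His6-tagged SENP1 catalytic domain enzyme. Reagent: SFCypet-SUMO1-SFYpet FRET protein substrate, 25 nM final. Doses: one dose per compound, 10 µM, 0.5% DMSO. Detection: FRET, CFP and YFP emission. Timing: 50 min reaction at room temperature.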
SENP8 block-2 = inhibitors of human SENP8 protease. hit rate 1.2% among 330,000. purified SENP8, Z-RLRGG-aminoluciferin cleavage, luminescence. Q96LD8. inhibition, % at 10 µM; in the data active = inhibition above about 50%
SENP8 conf = human SENP8 inhibition, confirmed | Recombinant SENP8, Z-RLRGG-aminoluciferin luminescence, 60 min | inhibition, % at 12.5 µM | hit rate 40% among 6,200 | shares compounds with SENP7 block;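 active = mean inhibition across replicates above about 50%, limit read from the data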
SENP6 conf = confirmation of human SENP6 protease inhibitors; shares compounds with SENP7 block; recombinant SENP6, Z-RLRGG-aminoluciferin luminescence; inhibition, % at 12.5 µM; hit rate 58% among 6,200; AID 488915
SENP7 confirm = confirmation of human SENP7 protease inhibitors. hit rate 69% among 6,200. inhibition, % at 12.5 µM. recombinant SENP7, Z-RLRGG-aminoluciferin luminescence, 40 min. shares compounds with SENP7 block
Casp3 SENP sel = inhibits human caspase-3 in SENP selectivity test | shares compounds with SENP7 block | purified caspase-3, Z-DEVD-aminoluciferin luminescence, 60 min | inhibition, % at 12.5 µM | hit rate 60% among 6,200;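 active = mean inhibition above about 50%, limit read from the data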
Target sequence (P42574 28-227 limits assumed): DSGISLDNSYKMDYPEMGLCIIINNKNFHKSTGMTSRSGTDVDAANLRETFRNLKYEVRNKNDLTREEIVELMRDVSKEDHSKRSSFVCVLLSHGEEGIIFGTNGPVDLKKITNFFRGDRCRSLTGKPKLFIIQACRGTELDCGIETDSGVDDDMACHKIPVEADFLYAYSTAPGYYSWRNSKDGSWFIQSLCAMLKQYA
SENP luc ctr = counter-screen for SENP inhibitors: luminescence interference; hit rate 39% among 6,200; shares compounds with SENP7 block; Pre-incubated SENP8/Z-RLRGG-aminoluciferin, luciferase luminescence interference; inhibition, % at 12.5 µM;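 active = mean inhibition above about 50% when retested at one dose, limit read from the data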
A number is an active result; ! = repeats disagree. The list is not random: actives were taken first. Their share in the collection is about 2.9%.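 The calls were made as follows, unless noted: active = mean inhibition above about 50% in the one-dose retest (limit read from the data); inactive = the rest.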

How did CCOc1ccc(/C=C/C(=O)CCC(=O)O)cc1 do in these assays?
SENP7 block: 63; SENP6 block: 70; HSP90 refold inh: inactive; SENP8 block-1: inactive; SENP1 inh: inactive; SENP8 block-2: inactive; SENP8 conf: 66; SENP6 conf: 53; SENP7 confirm: 84; Casp3 SENP sel: inactive; SENP luc ctr: 72

What do the screens show for `N#Cc1c(/N=C/c2ccco2)sc2c1CCC2`?
SENP7 block: inactive; SENP6 block: inactive; HSP90 refold inh: inactive; SENP8 block-1: inactive; SENP1 inh: inactive; SENP8 block-2: inactive

Results for Cc1oc2ccc(OCc3cccc(Cl)c3)cc2c1C(=O)O ?
SENP7 block: inactive; SENP6 block: 75; HSP90 refold inh: inactive; SENP8 block-1: inactive; SENP1 inh: inactive; SENP8 block-2: 71; SENP8 conf: inactive; SENP6 conf: inactive; SENP7 confirm: inactive; Casp3 SENP sel: inactive; SENP luc ctr: inactive

How did COc1cc(SC)ccc1C(=O)Nc1ccc2ncccc2c1 do in these assays?
SENP7 block: 88; SENP6 block: 94; HSP90 refold inh: inactive; SENP8 block-1: inactive; SENP1 inh: inactive; SENP8 block-2: 88; SENP8 conf: inactive; SENP6 conf: 77; SENP7 confirm: 95; Casp3 SENP sel: 68; SENP luc ctr: inactive

How did COc1ccccc1/C=C/C(=O)Nc1cccnc1 do in these assays?
SENP7 block: inactive; SENP6 block: inactive; HSP90 refold inh: inactive; SENP8 block-1: inactive; SENP1 inh: inactive; SENP8 block-2: inactive

Results for CC[C@@]1(O)C(=O)OCc2c1cc1n(c2=O)Cc2cc3c(CN(C)C)c(O)ccc3nc2-1 ?
SENP7 block: inactive; SENP6 block: inactive; SENP8 block-1: inactive; SENP1 inh: inactive; SENP8 block-2: inactive

Results for COc1cc(/C=C(\NC(=O)c2cc(OC)c(OC)c(OC)c2)C(=O)NC(C(=O)O)c2ccccc2)cc(OC)c1OC (stereo not given) ?
SENP7 block: inactive; SENP6 block: inactive; HSP90 refold inh: inactive; SENP8 block-1: inactive; SENP1 inh: inactive; SENP8 block-2: inactive

Results for CC1(C(=O)NS(=O)(=O)c2ccc(C#N)cc2)CCN1C(=O)C1(c2ccc(Cl)cc2)CC1 (stereo not given) ?
SENP8 block-1: inactive; SENP1 inh: inactive

Results for CC1Cc2cc(/C=C3/SC(=S)N(C)C3=O)ccc2O1 (stereo not given) ?
SENP7 block: 63; SENP6 block: 74; HSP90 refold inh: inactive; SENP8 block-1: inactive; SENP1 inh: inactive; SENP8 block-2: 61; SENP8 conf: inactive; SENP6 conf: inactive; SENP7 confirm: inactive; Casp3 SENP sel: 52; SENP luc ctr: inactive

What do the screens show for `Cc1ccc(-n2nc3c(n2)/C(=N/O)CC/C3=N\O)cc1`?
SENP7 block: 78; SENP6 block: inactive; HSP90 refold inh: inactive; SENP8 block-1: inactive; SENP1 inh: inactive; SENP8 block-2: 66; SENP8 conf: inactive; SENP6 conf: inactive; SENP7 confirm: inactive; Casp3 SENP sel: inactive; SENP luc ctr: inactive

Results for O=C(Cn1ncc2c([nH]c3ccccc32)c1=O)NCC1CCN(Cc2ccccc2F)CC1 ?
SENP7 block: inactive; SENP6 block: inactive; HSP90 refold inh: inactive; SENP8 block-1: inactive; SENP1 inh: inactive; SENP8 block-2: inactive

How did CCO/C=C1/C(=O)N(Cc2ccccc2)C(=O)c2ccccc21 do in these assays?
SENP7 block: 81; SENP6 block: 94; HSP90 refold inh: inactive; SENP8 block-1: inactive; SENP1 inh: inactive; SENP8 block-2: 90; SENP8 conf: 82; SENP6 conf: 97; SENP7 confirm: 86; Casp3 SENP sel: 98; SENP luc ctr: inactive

How did CCOC(=O)c1cnc2c(N=Nc3ccccc3)c(N)nn2c1N do in these assays?
SENP7 block: 70.1; SENP6 block: inactive; HSP90 refold inh: inactive; SENP8 block-1: inactive; SENP1 inh: inactive; SENP8 block-2: inactive; SENP8 conf: inactive; SENP6 conf: inactive; SENP7 confirm: inactive; Casp3 SENP sel: inactive; SENP luc ctr: inactive

What do the screens show for `CC(=O)c1ccc(N=Nc2ccc(N)cc2)cc1`?
SENP7 block: 78; SENP6 block: 75; HSP90 refold inh: inactive; SENP8 block-1: 46; SENP1 inh: inactive; SENP8 block-2: inactive; SENP8 conf: 60; SENP6 conf: 62; SENP7 confirm: 88; Casp3 SENP sel: 62; SENP luc ctr: inactive

Results for O/N=C1\CC/C(=N\O)c2nn(-c3ccccc3Cl)nc21 ?
SENP7 block: inactive; SENP6 block: inactive; HSP90 refold inh: inactive; SENP8 block-1: inactive; SENP1 inh: inactive; SENP8 block-2: inactive

What do the screens show for `Cc1ccc(-c2nc3c(Cl)cc(C(F)(F)F)cn3c2Cc2ccccc2)cc1`?
SENP8 block-1: inactive; SENP1 inh: inactive

How did O=C(c1cc(-c2ccc(Br)cc2)on1)N1CCCC1 do in these assays?
SENP7 block: inactive; SENP6 block: 55; HSP90 refold inh: inactive; SENP8 block-1: inactive; SENP1 inh: inactive; SENP8 block-2: inactive; SENP8 conf: inactive; SENP6 conf: inactive; SENP7 confirm: inactive; Casp3 SENP sel: inactive; SENP luc ctr: inactive

What do the screens show for `O=c1[nH]c(/C=C/c2ccc(Br)cc2)nc2ccccc12`?
SENP7 block: 89; SENP6 block: inactive; HSP90 refold inh: inactive; SENP8 block-1: inactive; SENP1 inh: inactive; SENP8 block-2: inactive; SENP8 conf: inactive; SENP6 conf: inactive; SENP7 confirm: inactive; Casp3 SENP sel: inactive; SENP luc ctr: inactive

What do the screens show for `COc1ccc2cc(-c3ccccc3)c(=O)oc2c1`?
SENP7 block: 88; SENP6 block: 92; HSP90 refold inh: inactive; SENP8 block-1: inactive; SENP1 inh: inactive; SENP8 block-2: 75; SENP8 conf: inactive; SENP6 conf: 90; SENP7 confirm: 99; Casp3 SENP sel: 86; SENP luc ctr: inactive

What do the screens show for `COc1ccc(NC(=O)c2ccc3c(c2)OCO3)cc1Cl`?
SENP7 block: 93; SENP6 block: 80; HSP90 refold inh: inactive; SENP8 block-1: inactive; SENP1 inh: inactive; SENP8 block-2: 83; SENP8 conf: inactive; SENP6 conf: 88; SENP7 confirm: 99; Casp3 SENP sel: 88; SENP luc ctr: inactive

What do the screens show for `O=C(O)c1cccc(NC2=C(Cl)C(=O)c3ccccc3C2=O)c1`?
HSP90 refold inh: inactive; SENP8 block-1: inactive; SENP1 inh: inactive

How did Cc1ccc(/C=C/C(=O)O)cc1S(=O)(=O)N1CCCCC1 do in these assays?
SENP7 block: inactive; SENP6 block: inactive; HSP90 refold inh: inactive; SENP8 block-1: inactive; SENP1 inh: inactive; SENP8 block-2: inactive

From PubChem
